For three compounds, inhibition, Ki and Kd results are on record in ChEMBL document CHEMBL4049434, “Radiolabeled Dibenzodiazepinone-Type Antagonists Give Evidence of Dualsteric Binding at the M2 Muscarinic Acetylcholine Receptor” (J Med Chem, 2017).

By Ki is commonly meant the equilibrium dissociation constant of an inhibitor or competing ligand from its target. Broadly, the Kd is the equilibrium constant for the complex coming apart.

Calls of active or inactive are those of the source. The rule behind the calls is not given here.

Experiment [1] addresses Muscarinic acetylcholine receptor M2 (Homo sapiens) (UniProt P08172). Briefly: Displacement of [3H]NMS from human muscarinic acetylcholine receptor M2 expressed in CHOK9 cells at <100 uM after 3 hrs by liquid scintillation counting assay.
For experiment [2] the target is unchanged. Briefly: Displacement of [3H]UNSW-MK259 from human muscarinic acetylcholine receptor M2 expressed in CHOK9 cells at <100 uM after 3 hrs by liquid scintillation counting assay. A general note: Displacement assays read how much labelled ligand stays bound in the presence of the test substance.
Experiment [3] addresses T1, Muscarinic acetylcholine receptor M2 (Homo sapiens, UniProt P08172).
T1 sequence (P08172 whole entry): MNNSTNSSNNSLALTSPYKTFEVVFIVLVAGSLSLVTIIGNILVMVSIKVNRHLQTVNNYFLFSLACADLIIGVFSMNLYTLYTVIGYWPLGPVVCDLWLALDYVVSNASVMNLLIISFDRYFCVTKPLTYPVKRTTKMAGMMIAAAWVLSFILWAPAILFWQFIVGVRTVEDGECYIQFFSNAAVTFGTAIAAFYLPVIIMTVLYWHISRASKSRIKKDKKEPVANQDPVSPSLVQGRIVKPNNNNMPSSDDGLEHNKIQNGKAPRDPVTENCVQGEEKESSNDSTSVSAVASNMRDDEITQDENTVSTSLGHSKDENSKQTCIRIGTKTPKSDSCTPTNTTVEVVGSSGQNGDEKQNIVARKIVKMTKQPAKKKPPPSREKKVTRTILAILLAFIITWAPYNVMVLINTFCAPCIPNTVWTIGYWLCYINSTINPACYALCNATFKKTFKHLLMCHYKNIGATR
Briefly: (§1) Displacement of [3H]NMS from human muscarinic acetylcholine receptor M2 expressed in CHOK9 cells after 3 hrs by liquid scintillation counting assay. It is filed as cell-based. To be noted: read-out: Ki.

Experiment [4] deals with T1, Muscarinic acetylcholine receptor M2. In words: Binding affinity to human muscarinic acetylcholine receptor M2 expressed in live adherent CHOK9 cells after 2 hrs by liquid scintillation counting assay. It is filed as cell-based. A digest of the protocol: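 Live adherent CHO-hM2 cells in L15 medium with 1% BSA, 23 ± 1 °C, 2 h incubation. Competition at 2 nM radioligand; additional 4, 8, 15 and 30 nM in W84 experiments. […] Saturation data fitted one-site; competition by four-parameter logistic fits; at least three experiments in triplicate.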

Experiment [5] shares this target. In words: Ratio of binding affinity to human muscarinic acetylcholine receptor M2 expressed in CHOK9 cells assessed as dissociation rate constant to binding affinity to human muscarinic acetylcholine receptor M2 expressed in CHOK9 cells assessed as association rate constant. Type of experiment: cell-based.
The target is the same in experiment [6]. In words: Binding affinity to human muscarinic acetylcholine receptor M2 expressed in live adherent CHOK9 cells assessed as saturation binding after 2 hrs by liquid scintillation counting assay.
Experiment [7] concerns the target T2, Muscarinic acetylcholine receptor M2 (Homo sapiens) (UniProt P08172).
T2 sequence (whole entry): T1 sequence (P08172 whole entry)
Described as §1. It is filed as cell-based.

On to `CCC(=O)NCCNC(=O)CCc1c[nH]cn1`, for which the inhibition result in experiment [1] and in experiment [2] was “inactive” in each case.
Take `[3H]CC([3H])C(=O)NCCNC(=O)CCc1cn(CCCCC2CCN(CC(=O)N3c4ccccc4NC(=O)c4ccccc43)CC2)cn1` (configuration not stated): the Ki in experiment [3] turned out to be 0.76 nM. Moreover, the results for the dissociation constant (Kd) in experiment [4], in experiment [5] and in experiment [6] were 0.87 nM, 0.7 nM and 0.87 nM, respectively.
On to `O=C1Nc2ccccc2N(C(=O)CN2CCN(CC(=O)N3c4ccccc4NC(=O)c4ccccc43)CC2)c2ccccc21`, for which, in experiment [7], the inhibition result was “Active”.
